Source: PMC9256809 (Molecular Cancer Therapeutics, 2022)

How the values were obtained:
Ba/F3 cells FLT3- ITD = test: Antiproliferative assay in Ba/F3 cells transfected with FLT3 variants; type: cell-based, mouse; conditions: for IC50: Mus musculus, BaF3
Ba/F3 cells FLT3 D835Y = test: as above; type: cell-based; conditions: Mus musculus, BaF3
[1] = tested on: Ba/F3 cells FLT3-ITD + F691L; test: as above; type: cell-based; conditions: Mus musculus, BaF3
[2] = tested on: Ba/F3 cells FLT3-ITD + D835Y; test: as above; type: cell-based; conditions: Mus musculus, BaF3
[3] = tested on: relapsed or refractory FLT3-mutated AML; conditions: FLT3 inhibitor-naïve patients with relapsed or refractory FLT3-mutated AML; cited from earlier work
THP-1 = test: Antiproliferative assay; type: cell-based; conditions: Homo sapiens, THP-1, 72 h, read-out: Mean IC50
Outline: (§1)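 Human AML lines from ATCC or DSMZ, STR-authenticated, mycoplasma-tested every 2 months and grown in source-recommended medium. Cells were exposed in four replicates to increasing concentrations of test compound for 72 h. Proliferation was read with the CellTiter 96 AQueous One (MTS) reagent.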

EOL-1 = test: Antiproliferative assay; type: cell-based; conditions: Homo sapiens, EOL1, 72 h, read-out: Mean IC50
Outline: as §1

FLT3 = FLT3 (Homo sapiens, UniProt P36888); test: Plasma inhibition assay; conditions: phase I doses yielding plasma concentrations up to 1 μmol/L
Chain of FLT3 (P36888 27-993): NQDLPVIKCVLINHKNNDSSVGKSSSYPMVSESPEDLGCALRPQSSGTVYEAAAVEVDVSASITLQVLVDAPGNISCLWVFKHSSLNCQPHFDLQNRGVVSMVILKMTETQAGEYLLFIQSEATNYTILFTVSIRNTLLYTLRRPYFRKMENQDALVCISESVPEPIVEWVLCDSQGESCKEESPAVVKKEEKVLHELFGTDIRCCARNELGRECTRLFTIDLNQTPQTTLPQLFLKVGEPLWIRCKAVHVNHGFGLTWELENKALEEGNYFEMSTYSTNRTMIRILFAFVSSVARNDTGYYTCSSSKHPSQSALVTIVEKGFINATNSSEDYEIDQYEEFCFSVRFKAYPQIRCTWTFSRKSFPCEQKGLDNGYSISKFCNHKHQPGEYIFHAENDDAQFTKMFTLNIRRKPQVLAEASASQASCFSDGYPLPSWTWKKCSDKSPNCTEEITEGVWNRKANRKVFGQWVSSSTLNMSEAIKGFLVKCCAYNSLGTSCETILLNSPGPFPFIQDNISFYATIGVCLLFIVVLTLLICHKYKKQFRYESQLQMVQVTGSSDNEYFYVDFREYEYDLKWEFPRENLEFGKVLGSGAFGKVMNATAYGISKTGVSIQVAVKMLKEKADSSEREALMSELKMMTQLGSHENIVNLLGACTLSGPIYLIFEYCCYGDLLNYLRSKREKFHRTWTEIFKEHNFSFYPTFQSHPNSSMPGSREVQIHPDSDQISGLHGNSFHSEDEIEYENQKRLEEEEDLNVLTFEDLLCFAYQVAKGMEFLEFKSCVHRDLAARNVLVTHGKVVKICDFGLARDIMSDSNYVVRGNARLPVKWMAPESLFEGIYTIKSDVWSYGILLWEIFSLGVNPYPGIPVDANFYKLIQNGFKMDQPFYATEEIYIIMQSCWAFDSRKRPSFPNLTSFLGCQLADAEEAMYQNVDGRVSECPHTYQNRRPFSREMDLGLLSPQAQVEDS

ERBB = ERBB (Homo sapiens, UniProt P04626); test: RBC enzymatic assay, ATP at Km; type: biochemical
Outline: (§2)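 Recombinant kinases were assayed with ATP at each kinase's Km, and IC50 values were determined.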

phosphorylation of FLT3 = test: Western blot analysis of kinase inhibition; type: cell-based; conditions: Fig. 2B
Outline: (§3)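 Cells were exposed to vehicle DMSO or a concentration range of test compound for 1 or 24 h, then lysed. Blots were probed for total and phosphorylated FLT3 (pY589/591), STAT5 (pY694) and ERK1/2 (pT202/204). Images are representative of 3 biological repeats.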

TEC = TEC (Homo sapiens, UniProt P42680); test: RBC enzymatic assay, ATP at Km; type: biochemical
Chain of TEC (P42680 whole entry): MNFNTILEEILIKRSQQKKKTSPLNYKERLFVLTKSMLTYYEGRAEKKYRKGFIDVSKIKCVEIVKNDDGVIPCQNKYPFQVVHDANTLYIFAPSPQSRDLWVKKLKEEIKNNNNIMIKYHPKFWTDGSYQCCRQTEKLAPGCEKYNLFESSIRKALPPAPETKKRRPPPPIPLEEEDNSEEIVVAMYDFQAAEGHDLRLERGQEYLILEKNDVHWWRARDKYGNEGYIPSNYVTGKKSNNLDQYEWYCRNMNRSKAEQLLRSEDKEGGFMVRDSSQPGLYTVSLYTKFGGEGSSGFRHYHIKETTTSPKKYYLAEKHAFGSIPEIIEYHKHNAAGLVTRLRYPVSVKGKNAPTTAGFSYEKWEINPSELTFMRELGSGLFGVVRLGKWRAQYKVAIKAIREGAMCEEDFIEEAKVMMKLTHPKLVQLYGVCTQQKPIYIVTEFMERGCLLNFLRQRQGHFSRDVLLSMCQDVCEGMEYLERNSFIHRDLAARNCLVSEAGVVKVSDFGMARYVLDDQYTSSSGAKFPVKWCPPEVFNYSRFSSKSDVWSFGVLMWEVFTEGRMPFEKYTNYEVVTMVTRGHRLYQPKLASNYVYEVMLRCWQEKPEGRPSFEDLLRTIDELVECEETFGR
Outline: as §2

[4] = Cardiovascular study in dogs; type: in vivo
[5] = tested on: samples from patients with MDS/MPN; test: Ex vivo cell viability assay; type: cell-based; conditions: Homo sapiens, read-out: median IC50
Outline: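 Freshly isolated patient mononuclear cells (peripheral blood or bone marrow) were plated at 10,000 cells/well. They were given a seven-point, 3-fold dilution series from 10 to 0.0137 µmol/L, made from DMSO stocks, and incubated 3 days. Growth was read by MTS; absorbance was background-subtracted and normalised to untreated wells. IC50 was obtained per sample and the median taken.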

MOLM-13 = test: Antiproliferative assay; type: cell-based; conditions: Homo sapiens, MOLM-13, 72 h, read-out: Mean IC50
Outline: as §1

phosphorylation of STAT5 = test: Western blot analysis of kinase inhibition; type: cell-based; conditions: Fig. 2B
Outline: as §3

[6] = tested on: FLT3-mutant AML cell lines and the PDGFR-α mutant EOL-1 cell line; test: Apoptosis by PARP cleavage; type: cell-based, human; conditions: all 3 FLT3-mutant AML cell lines and EOL-1
Outline: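 Cells were treated with DMSO vehicle or test compound for 1 or 24 h, then lysed. Apoptosis was assessed by Western blot for PARP cleavage.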

HEL92.1.7 = test: Antiproliferative assay; type: cell-based; conditions: Homo sapiens, HEL 92.1.7, 72 h, read-out: Mean IC50
Outline: as §1

CYP3A5 = CYP3A5 (Homo sapiens, UniProt P20815); test: Metabolism studies; type: in vitro ADME
Chain of CYP3A5 (P20815 whole entry): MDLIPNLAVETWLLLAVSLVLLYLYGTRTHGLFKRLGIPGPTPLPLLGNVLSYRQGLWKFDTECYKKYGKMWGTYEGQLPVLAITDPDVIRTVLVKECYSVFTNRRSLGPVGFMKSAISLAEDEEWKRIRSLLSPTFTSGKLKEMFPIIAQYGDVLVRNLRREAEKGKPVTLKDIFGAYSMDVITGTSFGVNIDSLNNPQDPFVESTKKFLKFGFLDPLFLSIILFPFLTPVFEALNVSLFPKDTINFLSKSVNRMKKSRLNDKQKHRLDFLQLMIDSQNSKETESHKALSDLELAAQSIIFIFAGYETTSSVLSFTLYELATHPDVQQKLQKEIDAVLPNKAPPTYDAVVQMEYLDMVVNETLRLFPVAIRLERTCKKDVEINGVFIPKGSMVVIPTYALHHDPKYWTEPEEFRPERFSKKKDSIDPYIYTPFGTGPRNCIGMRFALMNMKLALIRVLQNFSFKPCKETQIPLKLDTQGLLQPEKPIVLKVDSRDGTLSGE

[7] = tested on: MV4–11 FLT3-ITD xenograft; test: MV4–11 subcutaneous xenograft study; type: in vivo, BALB/c nu/nu mice
FLT3 ITD/F691L = FLT3 ITD/F691L (Homo sapiens, UniProt P36888, F691L/ITD); test: DiscoverX KINOMEscan competition binding
Chain of FLT3 ITD/F691L (P36888 564-993 F691L): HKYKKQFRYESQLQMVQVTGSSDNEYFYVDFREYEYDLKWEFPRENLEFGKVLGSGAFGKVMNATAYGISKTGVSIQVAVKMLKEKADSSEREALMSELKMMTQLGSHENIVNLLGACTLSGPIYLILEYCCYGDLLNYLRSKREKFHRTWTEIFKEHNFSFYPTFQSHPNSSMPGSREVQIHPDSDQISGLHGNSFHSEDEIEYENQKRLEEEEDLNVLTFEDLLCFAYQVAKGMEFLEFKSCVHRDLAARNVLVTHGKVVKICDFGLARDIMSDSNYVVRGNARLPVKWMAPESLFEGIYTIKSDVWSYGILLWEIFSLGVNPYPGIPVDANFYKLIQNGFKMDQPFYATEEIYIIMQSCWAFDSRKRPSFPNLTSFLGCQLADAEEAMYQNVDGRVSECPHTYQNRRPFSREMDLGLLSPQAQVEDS

[8] = 28-day GLP repeat-dose toxicology study; type: in vivo; conditions: dogs, up to highest dose tested of 600 mg/kg orally
[9] = biological target: hERG potassium ion channel (Homo sapiens, UniProt Q12809); test: hERG inhibition
Chain of hERG potassium ion channel (Q12809 whole entry): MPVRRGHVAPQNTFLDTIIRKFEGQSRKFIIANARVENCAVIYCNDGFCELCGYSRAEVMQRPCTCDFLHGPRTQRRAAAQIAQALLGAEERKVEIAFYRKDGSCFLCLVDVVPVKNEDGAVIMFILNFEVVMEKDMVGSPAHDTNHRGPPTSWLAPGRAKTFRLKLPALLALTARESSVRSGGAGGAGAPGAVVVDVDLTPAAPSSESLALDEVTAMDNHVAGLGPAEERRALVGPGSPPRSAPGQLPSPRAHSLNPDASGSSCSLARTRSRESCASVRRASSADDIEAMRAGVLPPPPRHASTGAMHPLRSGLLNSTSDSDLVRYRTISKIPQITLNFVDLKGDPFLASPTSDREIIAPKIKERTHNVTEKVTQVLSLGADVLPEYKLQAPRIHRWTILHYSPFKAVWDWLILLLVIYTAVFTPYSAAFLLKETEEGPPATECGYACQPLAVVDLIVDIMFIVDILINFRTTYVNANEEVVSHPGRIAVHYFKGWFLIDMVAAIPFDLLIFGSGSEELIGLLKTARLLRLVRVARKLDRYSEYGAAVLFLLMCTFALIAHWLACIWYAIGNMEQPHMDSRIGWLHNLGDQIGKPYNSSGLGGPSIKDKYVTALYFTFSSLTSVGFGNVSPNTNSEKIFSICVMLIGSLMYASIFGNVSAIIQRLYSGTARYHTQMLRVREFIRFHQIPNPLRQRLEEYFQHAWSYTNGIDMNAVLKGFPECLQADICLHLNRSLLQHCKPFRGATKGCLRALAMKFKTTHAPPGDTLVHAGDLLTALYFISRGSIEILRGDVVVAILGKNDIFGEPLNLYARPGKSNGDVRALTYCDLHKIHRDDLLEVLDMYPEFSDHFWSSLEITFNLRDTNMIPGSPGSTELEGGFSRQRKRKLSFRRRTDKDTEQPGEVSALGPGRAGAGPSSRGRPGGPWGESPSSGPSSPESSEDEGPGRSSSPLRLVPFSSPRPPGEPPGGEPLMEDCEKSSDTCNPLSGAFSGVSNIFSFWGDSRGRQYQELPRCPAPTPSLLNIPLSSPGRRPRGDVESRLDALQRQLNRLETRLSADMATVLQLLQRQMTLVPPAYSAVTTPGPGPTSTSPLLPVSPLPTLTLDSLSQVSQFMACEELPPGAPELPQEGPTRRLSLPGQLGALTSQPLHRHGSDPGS

[10] = tested on: phosphorylation of ERK1/2; test: Western blot analysis of kinase inhibition; type: cell-based; conditions: Fig. 2B
Outline: as §3

FLT3– ITD = FLT3– ITD (Homo sapiens, UniProt P36888, ITD); test: DiscoverX KINOMEscan competition binding
Chain of FLT3– ITD (P36888 564-993, change not shown): as the sequence (P36888 564-993 F691L) above, with L128F counted along it

FLT3-ITD = FLT3-ITD (Homo sapiens, UniProt P36888); test: RBC enzymatic assay, ATP at Km; type: biochemical
Chain of FLT3-ITD (P36888 564-993, change not shown): as the sequence (P36888 564-993 F691L) above, with L128F counted along it
Outline: as §2

FLT3 D833Q (TKD) = FLT3 D833Q (TKD) (Homo sapiens, UniProt P36888); test: DiscoverX KINOMEscan competition binding
Chain of FLT3 D833Q (TKD) (P36888 610-943, stated change not applied): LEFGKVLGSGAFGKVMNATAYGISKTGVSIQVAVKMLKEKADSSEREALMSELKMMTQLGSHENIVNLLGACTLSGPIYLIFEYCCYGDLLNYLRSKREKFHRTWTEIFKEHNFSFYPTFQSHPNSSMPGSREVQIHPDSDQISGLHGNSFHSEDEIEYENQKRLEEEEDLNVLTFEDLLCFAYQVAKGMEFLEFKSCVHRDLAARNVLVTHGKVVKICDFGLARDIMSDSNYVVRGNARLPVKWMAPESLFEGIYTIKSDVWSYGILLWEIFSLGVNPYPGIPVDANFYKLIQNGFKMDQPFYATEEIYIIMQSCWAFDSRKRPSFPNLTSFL

[11] = Phase I trial tolerability; type: in vivo, patients with AML and MDS/MPN; conditions: doses that yield plasma concentrations up to 1 μmol/L
[12] = tested on: primary mononuclear cells from patients with AML; test: Ex vivo cell viability assay; type: cell-based; conditions: Homo sapiens, read-out: median IC50, 186 primary samples from patients with AML
CYP3A4 = CYP3A4 (Homo sapiens, UniProt P08684); test: Metabolism studies; type: in vitro ADME
Chain of CYP3A4 (P08684 whole entry): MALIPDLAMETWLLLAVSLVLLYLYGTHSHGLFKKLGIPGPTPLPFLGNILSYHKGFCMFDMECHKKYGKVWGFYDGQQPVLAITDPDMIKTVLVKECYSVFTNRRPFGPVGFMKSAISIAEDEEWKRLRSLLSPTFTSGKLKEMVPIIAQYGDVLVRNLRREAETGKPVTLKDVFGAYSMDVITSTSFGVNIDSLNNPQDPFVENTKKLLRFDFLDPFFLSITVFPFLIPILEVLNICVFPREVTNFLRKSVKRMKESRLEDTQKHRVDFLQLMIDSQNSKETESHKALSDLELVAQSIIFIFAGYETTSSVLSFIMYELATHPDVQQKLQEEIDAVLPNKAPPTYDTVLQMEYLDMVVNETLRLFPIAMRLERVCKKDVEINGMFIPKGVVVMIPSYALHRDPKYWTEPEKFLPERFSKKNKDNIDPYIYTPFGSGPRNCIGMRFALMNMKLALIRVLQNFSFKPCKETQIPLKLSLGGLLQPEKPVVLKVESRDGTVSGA

Which IC50 (Ba/F3 cells FLT3- ITD) does the source give for CC1(COc2ccc3c(c2)ncn3-c2ccc3cccc(N4CCC(N)CC4)c3n2)COC1 [Crenolanib, crenolanib] here?
The IC50 was 38 ± 8 nM.

And the IC50 (Ba/F3 cells FLT3 D835Y)?
Its IC50 is 831 ± 195 nM.

And the IC50 [1]?
Its IC50 is 286 ± 9 nM.

And the IC50 [2]?
The IC50 was 37 ± 13 nM.

For CCc1nc(C(N)=O)c(Nc2ccc(N3CCC(N4CCN(C)CC4)CC3)c(OC)c2)nc1NC1CCOCC1 [Gilteritinib, gilteritinib], which IC50 (Ba/F3 cells FLT3- ITD) is on record?
Its IC50 is 28 ± 2 nM.

What about the IC50 (Ba/F3 cells FLT3 D835Y) of the same compound?
The IC50 was 521 ± 68 nM.

And the IC50 [1]?
Its IC50 is 96 ± 6 nM.

And the event-free survival [3]?
The event-free survival was 2.8 months.

And the response rate [3]?
The response rate was 34%.

And the IC50 [2]?
Its IC50 is 9 ± 5 nM.

With Cc1cnc(-c2ccc(-c3ccc(NC(=O)Nc4c(F)cc(F)cc4F)cc3F)c3c2C(=O)NC3)[nH]1 [luxeptinib, Luxeptinib] as the compound, how does the IC50 (THP-1) read?
Its IC50 is 2970 nM.

And the “fold more potent than quizartinib” value (Ba/F3 cells FLT3- ITD; FLT3-ITD in the Ba/F3 system)?
Its value is 4 fold.

And the IC50 (Ba/F3 cells FLT3- ITD)?
The IC50 was 1 ± 0.2 nM.

And the IC50 (Ba/F3 cells FLT3 D835Y)?
Its IC50 is 6 ± 0.4 nM.

And the IC50 (EOL-1)?
The IC50 was 0.045 nM.

What about the “inhibition of FLT3 in a plasma inhibition assay” value (FLT3) of the same compound?
Its value is “almost complete inhibition”.

And the IC50 (ERBB)?
Its IC50 is over 1000 nM.

And the “phosphorylation of FLT3” value (phosphorylation of FLT3)?
The value was “potently reduces the phosphorylation”.

What about the IC50 (TEC) of the same compound?
The IC50 was 139 nM.

What about the “effect on QTc or any other parameter of heart function” value [4] of the same compound?
Its value is “no effect”.

What about the IC50 [5] of the same compound?
The IC50 was under 200 nM.

What about the IC50 [1] of the same compound?
The IC50 was 9 ± 1 nM.

And the IC50 (MOLM-13)?
Its IC50 is 0.395 nM.

What about the “phosphorylation of downstream STAT5” value (phosphorylation of STAT5) of the same compound?
Its value is “reduces the phosphorylation”.

What about the “concentration inducing apoptosis (PARP cleavage)” value [6] of the same compound?
The value was at most 5 nmol/L.

And the IC50 (HEL92.1.7)?
The IC50 was 4690 nM.

And the “involvement of CYP3A5 in metabolism” value (CYP3A5)?
Its value is “involved in the metabolism”.

And the “mice with tumor growth completely suppressed out to 120 days” value ([7]; 300 mg/kg twice a day, oral gavage, 28 days)?
Its value is 10 of 11.

What about the “weight loss or clinically apparent adverse events” value ([7]; doses up to 300 mg/kg twice a day, mice) of the same compound?
The value was “No weight loss or clinically apparent adverse events”.

What about the “Inhibition of tumor growth” value ([7]; lowest dose of 20 mg/kg/day, oral, 28 days) of the same compound?
Its value is “apparent”.

And the “response of regrown tumors to second 28-day treatment” value ([7]; re-treatment at 300 mg/kg twice a day, 100 and 300 mg/kg groups)?
The value was “All tumors that regrew in these two groups responded”.

What about the Kd (FLT3 ITD/F691L) of the same compound?
The Kd was 16 nM.

And the “hematologic, cardiovascular or other organ toxicities” value [8]?
Its value is “No hematologic, cardiovascular or other organ toxicities were observed”.

What about the “inhibition of hERG potassium ion channel” value [9] of the same compound?
The value was “did not inhibit”.

What about the “phosphorylation of downstream ERK1/2” value [10] of the same compound?
Its value is “reduces the phosphorylation”.

What about the Kd (FLT3– ITD) of the same compound?
Its Kd is 3.1 nM.

What about the IC50 (FLT3-ITD; FLT3-ITD, recombinant kinase with ATP concentration at the Km) of the same compound?
The IC50 was 0.8 nM.

And the “fold lower inhibitory concentration for recombinant FLT-ITD than WT FLT3” value (FLT3-ITD; recombinant kinases)?
Its value is 10 fold.

And the Kd (FLT3 D833Q (TKD))?
Its Kd is 6.4 nM.

And the “tolerability in phase I trial” value [11]?
Its value is “generally well tolerated”.

And the IC50 [2]?
The IC50 was 22 ± 9 nM.

What about the IC50 [12] of the same compound?
The IC50 was 94.5 nM.

And the “involvement of CYP3A4 in metabolism” value (CYP3A4)?
Its value is “involved in the metabolism”.
